Test results as given in ChEMBL document CHEMBL1131329, “Synthesis and antiviral activity of novel acyclic nucleosides: discovery of a cyclopropyl nucleoside with potent inhibitory activity against herpesviruses” (J Med Chem, 1998).
≈ marks a conversion by molar mass, not a printed value.

Key:
Vero [1] = assay: Cytotoxic concentration to uninfected vero cells; assay type: functional, Chlorocebus sabaeus
Procedure, shortened: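 Uninfected Vero cells were run through the same neutral red dye-uptake method as the antiviral test: 3-fold dilutions in EMEM with 2% FBS, 3 days at 37 °C in 5% CO2, A550 read. CC50 is the concentration giving 50% of the cell-control OD. Quadruplicate.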

HFF [2] = assay: Inhibitory activity against DM625 strain of zoster virus(VZV) by plaque reduction assay in HFF cells; assay type: functional, cell-based; conditions: Homo sapiens
HFF [3] = assay: Minimum cytotoxic concentration against uninfected HFF cells; assay type: functional, Homo sapiens
Procedure, shortened: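 Uninfected HFF cells under MEM with 2% FBS in 0.25% agarose overlay with test compound, 5 days at 37 °C in 5% CO2. Examined microscopically for gross morphologic changes, then treated with MTT and 30% SDS; highest concentration 320 μg/mL. Value is the minimum concentration giving morphologic change. Triplicate.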

CCRF-CEM [4] = assay: Inhibitory activity against 1RF strain of HIV-1 by plaque reduction assay in CEM cells; assay type: functional, cell-based
Procedure, shortened: (§1)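 CEM cells pregrown in RPMI 1640 with 10% FCS; HIV-1 RF strain, 32-100 CCID50 units per 0.1 mL, added together with test compound. Incubated 7 days at 37 °C in 5% CO2. CPE inhibition read by MTT dye uptake; IC50 derived. Triplicate.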

Vero [5] = assay: Inhibition of Tomioka strain of herpes simplex virus( Tomioka strain of HSV-1) by quantitative CPE reduction assay in vero cells; assay type: functional, cell-based, Human alphaherpesvirus 1
Procedure, shortened: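 Vero cells in EMEM with 2% FBS, 3-fold compound dilutions, infected with HSV-1 Tomioka at about 100 TCID50 per well. After 3 days at 37 °C in 5% CO2, cells stained with neutral red for 45 min. Dye eluted in pH 4.2 citrate-ethanol, A550 read. Cell control set to 100% and blank to 0%; IC50 is the concentration giving 50% OD. Quadruplicate.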

HFF [6] = assay: Selectivity index is the ratio between IC50 (Anti-VZV Activity (DM625 in HFF Cells)) and minimum cytotoxic concentration (against HFF cells) values of the compound; assay type: functional
CCRF-CEM [7] = assay: Cytotoxic concentration against uninfected CEM cells; assay type: functional, Homo sapiens
Procedure, shortened: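 Uninfected CEM cells in RPMI 1640 with 10% FCS, exposed to test compound for 7 days at 37 °C in 5% CO2. Cytotoxicity measured by MTT dye uptake and expressed as CC25. Triplicate.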

CCRF-CEM [8] = assay: Compound tested for inhibitory activity by plaque reduction assay against HIV-1RF strain in CEM cells; assay type: functional, cell-based; conditions: Homo sapiens; procedure, shortened: as §1
CCRF-CEM [9] = assay: compound tested for inhibitory activity by plaque reduction assay against HIV-1 in CEM cells; assay type: functional, cell-based; conditions: Homo sapiens
CCRF-CEM [10] = assay: compound tested for anti-HIV-1 activity by plaque reduction assay against HIV-1 in CEM cells; assay type: functional; conditions: Homo sapiens; procedure, shortened: as §1
[11] = Chlorocebus sabaeus, Vero, read-out: CC50
[12] = Homo sapiens, CCRF-CEM, read-out: IC50
[13] = Chlorocebus sabaeus, Vero, read-out: IC50

SMILES: Nc1ncnc2c1ncn2C[C@]1(CO)C[C@@H]1CO
- CC50 (Vero [1]; [11]): 120 µg/mL (≈ 481 µM)
- IC50 (HFF [2]): 19.8 µg/mL (≈ 79.4 µM)
- MTC (HFF [3]): 320
- IC50 (CCRF-CEM [4]; [12]): > 100 µg/mL
- IC50 (Vero [5]; [13]): 47 µg/mL (≈ 189 µM)
- SI (HFF [6]): 16
- CC25 (CCRF-CEM [7]): 19.8 µg/mL (≈ 79.4 µM)

SMILES: Nc1nc(O)c2ncn(C[C@@]3(CO)O[C@@H]3CO)c2n1
- CC50 (Vero [1]; [11]): > 500 µg/mL
- IC50 (Vero [5]; [13]): > 500 µg/mL

SMILES: Nc1nc(O)c2ncn(C[C@@]3(CO)C[C@H]3CO)c2n1
- CC50 (Vero [1]; [11]): > 500 µg/mL
- IC50 (HFF [2]): 19.4 µg/mL (≈ 73.1 µM)
- MTC (HFF [3]): 320 µg/mL
- IC50 (CCRF-CEM [4]; [12]): > 100 µg/mL
- IC50 (Vero [5]; [13]): 10 µg/mL (≈ 37.7 µM)
- SI (HFF [6]): 16
- CC25 (CCRF-CEM [7]): >100 µg/mL

SMILES: OC[C@@H]1C[C@@]1(CO)Cn1cnc2c(O)ncnc21
- CC50 (Vero [1]; [11]): > 500 µg/mL
- IC50 (CCRF-CEM [4]; [12]): 25.7 µg/mL (≈ 103 µM)
- IC50 (Vero [5]; [13]): > 500 µg/mL
- CC25 (CCRF-CEM [7]): >100 µg/mL

SMILES: Nc1ccn(C[C@]2(CO)C[C@H]2CO)c(=O)n1
- CC50 (Vero [1]; [11]): > 500 µg/mL
- IC50 (CCRF-CEM [4]; [12]): > 100 µg/mL
- IC50 (Vero [5]; [13]): > 500 µg/mL
- CC25 (CCRF-CEM [7]): >100 µg/mL

SMILES: Nc1nc(O)c2ncn(CC3[C@@H](CO)[C@H]3CO)c2n1 (stereo partly drawn)
- CC50 (Vero [1]; [11]): > 500 µg/mL
- IC50 (Vero [5]; [13]): > 500 µg/mL

SMILES: Nc1nc(O)c2ncn(C[C@@]3(CO)O[C@H]3CO)c2n1
- CC50 (Vero [1]; [11]): > 500 µg/mL
- IC50 (Vero [5]; [13]): 14 µg/mL (≈ 52.4 µM)

SMILES: OC[C@H]1C[C@@]1(CO)Cn1cnc2c(O)ncnc21
- CC50 (Vero [1]; [11]): > 500 µg/mL
- IC50 (CCRF-CEM [4]; [12]): 20.1 µg/mL (≈ 80.3 µM)
- IC50 (Vero [5]; [13]): > 500 µg/mL
- CC25 (CCRF-CEM [7]): >100 µg/mL

SMILES: Nc1ccn(C[C@]2(CO)C[C@@H]2CO)c(=O)n1
- CC50 (Vero [1]; [11]): > 500 µg/mL
- IC50 (CCRF-CEM [4]; [12]): 23.7 µg/mL (≈ 105 µM)
- IC50 (Vero [5]; [13]): 120 µg/mL (≈ 533 µM)
- CC25 (CCRF-CEM [7]): >100 µg/mL

SMILES: Nc1nc(O)c2ncn(CC3[C@H](CO)[C@H]3CO)c2n1 (stereo partly drawn)
- CC50 (Vero [1]; [11]): > 500 µg/mL
- IC50 (HFF [2]): 240 µg/mL (≈ 905 µM)
- MTC (HFF [3]): 320 µg/mL
- IC50 (Vero [5]; [13]): > 500 µg/mL
- SI (HFF [6]): 1.3

SMILES: Nc1nc(O)c2ncn(C/C(=C\CO)CO)c2n1
- CC50 (Vero [1]; [11]): > 500 µg/mL
- IC50 (HFF [2]): 3.2 µg/mL (≈ 12.7 µM)
- MTC (HFF [3]): 320 µg/mL
- IC50 (CCRF-CEM [4]; [12]): > 100 µg/mL
- IC50 (Vero [5]; [13]): 4.2 µg/mL (≈ 16.7 µM)
- SI (HFF [6]): 100
- CC25 (CCRF-CEM [7]): >100 µg/mL

SMILES: Nc1ncnc2c1ncn2C/C(=C/CO)CO
- CC50 (Vero [1]; [11]): 260 µg/mL (≈ 1110 µM)
- IC50 (CCRF-CEM [4]; [12]): > 100 µg/mL
- IC50 (Vero [5]; [13]): > 500 µg/mL
- CC25 (CCRF-CEM [7]): >100 µg/mL

SMILES: Cc1cn(C/C(=C/CO)CO)c(=O)[nH]c1=O
- CC50 (Vero [1]; [11]): > 500 µg/mL
- IC50 (CCRF-CEM [4]; [12]): > 100 µg/mL
- IC50 (Vero [5]; [13]): > 500 µg/mL
- CC25 (CCRF-CEM [7]): >100 µg/mL

SMILES: Cc1cn(C/C(=C\CO)CO)c(=O)[nH]c1=O
- CC50 (Vero [1]; [11]): > 500 µg/mL
- IC50 (CCRF-CEM [4]; [12]): > 100 µg/mL
- IC50 (Vero [5]; [13]): > 500 µg/mL
- CC25 (CCRF-CEM [7]): >100 µg/mL

SMILES: Nc1ncc2ncn(CC3(CO)CC3CO)c2n1 (stereo not drawn)
- CC50 (Vero [1]; [11]): > 500 µg/mL
- IC50 (Vero [5]; [13]): 30 µg/mL (≈ 120 µM)

SMILES: Nc1nc(O)c2ncn(C/C(=C/CO)CO)c2n1
- CC50 (Vero [1]; [11]): > 500 µg/mL
- IC50 (HFF [2]): 52.8 µg/mL (≈ 210 µM)
- MTC (HFF [3]): >320 µg/mL
- IC50 (CCRF-CEM [4]; [12]): > 100 µg/mL
- IC50 (Vero [5]; [13]): 4.2 µg/mL (≈ 16.7 µM)
- SI (HFF [6]): >6.1
- CC25 (CCRF-CEM [7]): >100 µg/mL

SMILES: Nc1nc(O)c2ncn(C[C@]3(CO)C[C@H]3CO)c2n1
- CC50 (Vero [1]; [11]): 240 µg/mL (≈ 905 µM)
- IC50 (HFF [2]): 0.2 µg/mL (≈ 0.754 µM)
- MTC (HFF [3]): 320 µg/mL
- IC50 (CCRF-CEM [4]; [12]): > 100 µg/mL
- IC50 (Vero [5]; [13]): 0.02 µg/mL (≈ 0.0754 µM)
- SI (HFF [6]): 1600
- CC25 (CCRF-CEM [7]): >100 µg/mL

SMILES: Nc1ncnc2c1ncn2C/C(=C\CO)CO
- CC50 (Vero [1]; [11]): 260 µg/mL (≈ 1110 µM)
- IC50 (CCRF-CEM [8]): > 100 µg/mL
- IC50 (Vero [5]; [13]): > 500 µg/mL
- CC25 (CCRF-CEM [7]): >100 µg/mL

SMILES: Nc1nc(N)c2ncn(CC3(CO)CC3CO)c2n1 (stereo not drawn)
- CC50 (Vero [1]; [11]): > 500 µg/mL
- IC50 (CCRF-CEM [4]; [12]): 32.1 µg/mL (≈ 121 µM)
- IC50 (Vero [5]; [13]): 29 µg/mL (≈ 110 µM)
- CC25 (CCRF-CEM [7]): >100 µg/mL

SMILES: Nc1nc(O)c2ncn(C[C@@]3(CO)C[C@@H]3CO)c2n1 (stereo in doubt; 3)
- CC50 (Vero [1]): 530 µg/mL (≈ 2000 µM)
- IC50 (Vero [5]; vero): 0.046 µg/mL (≈ 0.173 µM)

SMILES: Nc1nc(O)c2ncn(C[C@@]3(CO)C[C@@H]3CO)c2n1 (stereo in doubt; 3b)
- CC50 (Vero [1]; [11]): > 500 µg/mL
- IC50 (Vero [5]; vero): 2.2 µg/mL (≈ 8.29 µM)

SMILES: Cc1cn(C[C@]2(CO)C[C@@H]2CO)c(=O)[nH]c1=O (stereo in doubt; 41a)
- CC50 (Vero [1]; [11]): > 500 µg/mL
- IC50 (CCRF-CEM [4]; ccrf-cem): > 100 µg/mL
- IC50 (Vero [5]; [13]): > 500 µg/mL
- CC25 (CCRF-CEM [7]): >100 µg/mL

SMILES: Cc1cn(C[C@]2(CO)C[C@@H]2CO)c(=O)[nH]c1=O (stereo in doubt; 41b)
- IC50 (CCRF-CEM [4]; ccrf-cem): 3.2 µg/mL (≈ 13.3 µM)

SMILES: Nc1nc2c(ncn2COCCO)c(=O)[nH]1 [ACYCLOVIR]
- CC50 (Vero [1]; [11]): 820 µg/mL (≈ 3640 µM)
- MTC (HFF [3]): > 320 µg/mL
- IC50 (Vero [5]; [13]): 0.81 µg/mL (≈ 3.6 µM)

SMILES: Cc1cn([C@H]2C[C@H](N=[N+]=[N-])[C@@H](CO)O2)c(=O)[nH]c1=O [ZIDOVUDINE]
- IC50 (CCRF-CEM [9]): 0.003 µg/mL (≈ 0.0112 µM)
- CC25 (CCRF-CEM [10]): 35.6 µg/mL (≈ 133 µM)
